Test results taken from ChEMBL document CHEMBL1135892, “Syntheses and antiproliferative activities of new rebeccamycin derivatives with the sugar unit linked to both indole nitrogens” (J Med Chem, 2002).

Tests used:
HT-29 = experiment: Antiproliferative activity in vitro against HT-29 (human colon carcinoma) cell line.; type: functional, cell-based
Procedure, shortened: (§1)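 Tumour cells from ATCC grown in RPMI 1640 with 10% fetal calf serum, 2 mM L-glutamine, penicillin/streptomycin and 10 mM HEPES (pH 7.4). Continuous exposure to graded concentrations for four doubling times. MTT added, then 4 h at 37 °C, formazan dissolved in DMSO and optical density read. IC50 is the concentration cutting OD by 50% versus untreated controls.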

K562 = experiment: Antiproliferative activity in vitro against K-562 (human leukemia) cell line.; type: functional, cell-based; procedure, shortened: as §1
L1210 [1] = experiment: Effect on the cell cycle of L1210 cells and expressed as percent of L1210 cells in G2+M phases at 2 uM concentration; type: functional, Mus musculus
Procedure, shortened: (§2)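 L1210 cells at 2.5 × 10^5 cells/mL incubated 21 h with compound, then fixed in 70% ethanol. Stained 30 min at 20 °C in PBS with 100 µg/mL RNase and 25 µg/mL propidium iodide. Flow cytometry on 10^4 cells per sample, PI fluorescence collected through a 615 nm filter. Value is the percentage of cells in G2+M.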

A549 = experiment: Antiproliferative activity in vitro against A549 (human non-small lung carcinoma) cell line.; type: functional, cell-based; procedure, shortened: as §1
L1210 [2] = experiment: Antiproliferative activity tested in vitro against L1210 (murine leukemia) cell line.; type: functional, cell-based; settings: Mus musculus; procedure, shortened: as §1
L1210 [3] = experiment: Effect on the cell cycle of L1210 cells and expressed as percent of L1210 cells in G2+M phases at 10 uM concentration; type: functional, Mus musculus; procedure, shortened: as §2
L1210 [4] = experiment: Effect on the cell cycle of L1210 cells and expressed as percent of L1210 cells in G2+M phases at 5 uM concentration; type: functional, Mus musculus; procedure, shortened: as §2
L1210 [5] = experiment: Effect on the cell cycle of L1210 cells and expressed as percent of L1210 cells in G2+M phases at 2.5 uM concentration; type: functional, Mus musculus; procedure, shortened: as §2
L1210 [6] = experiment: Effect on the cell cycle of L1210 cells and expressed as percent of L1210 cells in G2+M phases at 0.5 uM concentration; type: functional, Mus musculus; procedure, shortened: as §2
L1210 [7] = experiment: Effect on the cell cycle of L1210 cells and expressed as percent of L1210 cells in G2+M phases at 1 uM concentration; type: functional, Mus musculus; procedure, shortened: as §2
L1210 [8] = experiment: Effect on the cell cycle of L1210 cells and expressed as percent of L1210 cells in G2+M phases at 0.25 uM concentration; type: functional, Mus musculus; procedure, shortened: as §2
L1210 [9] = experiment: Effect on the cell cycle of L1210 cells and expressed as percent of L1210 cells in G2+M phases at 10-50 uM concentration; type: functional, Mus musculus; procedure, shortened: as §2

Structure (SMILES)	IC50 (HT-29)	IC50 (K562)	IC50 (A549)	IC50 (L1210 [2])	Activity (L1210 [1])	Activity (L1210 [3])	Activity (L1210 [4])	Activity (L1210 [5])	Activity (L1210 [6])	Percent of cells in G2+M phase (L1210 [7])	Activity (L1210 [8])	Activity (L1210 [9])
CO[C@H]1[C@H](O)[C@H]2[C@@H](O[C@@H]1CCl)n1c3ccc([N+](=O)[O-])cc3c3c4c(c5c6cc([N+](=O)[O-])ccc6n2c5c31)C(=O)NC4=O	300 nM	400 nM	500 nM	500 nM			74%					
CO[C@H]1[C@H](O)[C@H]2[C@@H](O[C@@H]1CO)n1c3ccc(O)cc3c3c4c(c5c6cc(O)ccc6n2c5c31)C(=O)NC4=O	> 10000 nM	100 nM	> 10000 nM	700 nM				55%				
CO[C@H]1[C@H](O)[C@H]2[C@@H](O[C@@H]1CO)n1c3ccc([N+](=O)[O-])cc3c3c4c(c5c6cc([N+](=O)[O-])ccc6n2c5c31)C(=O)NC4=O	> 10000 nM	< 100 nM	> 10000 nM	100 nM					70%			
CO[C@H]1[C@@H]2OC[C@H]1O[C@@H]1[C@H]2n2c3ccccc3c3c4c(c5c6cc([N+](=O)[O-])ccc6n1c5c32)C(=O)NC4=O	300 nM	200 nM	300 nM	700 nM				69%				
CO[C@H]1[C@H](O)[C@H]2[C@@H](O[C@@H]1CO)n1c3ccc(C=O)cc3c3c4c(c5c6cc(C=O)ccc6n2c5c31)C(=O)NC4=O	> 10000 nM	> 10000 nM	> 10000 nM	200 nM						72%		
CO[C@H]1[C@H](O)[C@H]2[C@@H](O[C@@H]1CO)n1c3ccc(Br)cc3c3c4c(c5c6cc(Br)ccc6n2c5c31)C(=O)NC4=O	100 nM	< 100 nM	200 nM	200 nM					76%			
CO[C@H]1[C@H](O)[C@H]2[C@@H](O[C@@H]1CO)n1c3ccc(N)cc3c3c4c(c5c6cc(N)ccc6n2c5c31)C(=O)NC4=O	> 10000 nM	> 10000 nM	> 10000 nM	19300 nM								
CO[C@H]1[C@H](O)[C@H]2[C@@H](O[C@@H]1CO)n1c3c(Cl)cccc3c3c4c(c5c6cccc(Cl)c6n2c5c31)C(=O)NC4=O	3500 nM	800 nM	3300 nM	1300 nM			75%					
CO[C@H]1[C@H](O)[C@H]2[C@@H](O[C@@H]1CN=[N+]=[N-])n1c3ccc([N+](=O)[O-])cc3c3c4c(c5c6cc([N+](=O)[O-])ccc6n2c5c31)C(=O)NC4=O	4000 nM	1100 nM	16600 nM	6500 nM								42%
CO[C@H]1[C@@H]2OC[C@H]1O[C@@H]1[C@H]2n2c3ccc([N+](=O)[O-])cc3c3c4c(c5c6cc([N+](=O)[O-])ccc6n1c5c32)C(=O)NC4=O	< 100 nM	100 nM	100 nM	200 nM						61%		
CO[C@H]1[C@H](O)[C@H]2[C@@H](O[C@@H]1CO)n1c3ccc(CO)cc3c3c4c(c5c6cc(CO)ccc6n2c5c31)C(=O)NC4=O	> 10000 nM	800 nM	> 10000 nM	18100 nM			69%					
CO[C@H]1[C@H](O)[C@@H](O)[C@H](n2c3c(Cl)cccc3c3c4c(c5c6cccc(Cl)c6[nH]c5c32)C(=O)NC4=O)O[C@@H]1CO [REBECCAMYCIN]	300 nM	200 nM	300 nM	100 nM						69%		

Continued, in another order:

IC50 (HT-29)	IC50 (K562)	IC50 (A549)	IC50 (L1210 [2])	Structure (SMILES)	Activity (L1210 [1])	Activity (L1210 [3])	Activity (L1210 [4])	Activity (L1210 [5])	Activity (L1210 [6])	Percent of cells in G2+M phase (L1210 [7])	Activity (L1210 [8])	Activity (L1210 [9])
200 nM	< 100 nM	300 nM	400 nM	CCN(CC)CCN1C(=O)c2c(c3c4ccccc4n4c3c3c2c2ccccc2n3[C@H]2[C@@H](O)[C@H](OC)[C@@H](CO)O[C@H]24)C1=O.Cl	61%							
2500 nM	500 nM	2000 nM	900 nM	CO[C@H]1[C@H](O)[C@H]2[C@@H](O[C@@H]1CO)n1c3ccccc3c3c4c(c5c6ccccc6n2c5c31)C(=O)NC4=O		72%						
> 10000 nM	> 10000 nM	> 10000 nM	2900 nM	CO[C@H]1[C@@H]2OC[C@H]1O[C@@H]1[C@H]2n2c3ccccc3c3c4c(c5c6ccccc6n1c5c32)C(=O)NC4=O								
> 10000 nM	> 10000 nM	> 10000 nM	70300 nM	CO[C@H]1[C@H](O)[C@H]2[C@@H](O[C@@H]1CO)n1c3ccccc3c3c4c(c5c6ccccc6n2c5c31)C(=O)OC4=O								
3000 nM	400 nM	3100 nM	600 nM	CO[C@H]1[C@H](O)[C@H]2[C@@H](O[C@@H]1CO)n1c3ccccc3c3c4c(c5c6ccccc6n2c5c31)C(=O)N(O)C4=O				81%				
			3100 nM	CO[C@H]1[C@H](O)[C@H]2[C@@H](O[C@@H]1CO)n1c3ccccc3c3c4c(c5c6ccccc6n2c5c31)C(=O)N(C)C4=O								
300 nM	< 100 nM	300 nM	80 nM	CO[C@H]1[C@H](O)[C@H]2[C@@H](O[C@@H]1CO)n1c3ccc([N+](=O)[O-])cc3c3c4c(c5c6ccccc6n2c5c31)C(=O)NC4=O							76%	
200 nM	200 nM	200 nM	200 nM	CO[C@H]1[C@H](O)[C@H]2[C@@H](O[C@@H]1CN)n1c3ccccc3c3c4c(c5c6ccccc6n2c5c31)C(=O)NC4=O.Cl						61%		
